From ChEMBL document CHEMBL1240382, “Elucidation of the pharmacokinetic/pharmacodynamic determinant of colistin activity against Pseudomonas aeruginosa in murine thigh and lung infection models” (Antimicrob Agents Chemother, 2010)

Experiments:
Format in all cases: ADME, organism-based
Conditions in all cases: in vivo
Mus musculus [1] = test: Apparent volume of distribution to bioavailability in Pseudomonas aeruginosa infected neutropenic Swiss mouse at 5 mg/kg, sc
Outline: (§1)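 Single s.c. colistin (sulfate) dose (5, 10, 20 or 40 mg/kg) in neutropenic thigh-infected mice; central-vein blood at 6–8 times over 10 h, 4 mice per time; plasma colistin by HPLC (0.10–4.00 mg/liter calibration). Unbound levels from concentration-dependent fu (equilibrium dialysis, pH 7.4 phosphate buffer, 21 h, 37°C); parameters by noncompartmental analysis.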

Mus musculus [2] = test: Cmax in Pseudomonas aeruginosa infected neutropenic Swiss mouse at 40 mg/kg, sc; parameters: dose 40 mg/kg, route subcutaneous; outline: as §1
Mus musculus [3] = test: Tmax in Pseudomonas aeruginosa infected neutropenic Swiss mouse at 40 mg/kg, sc; parameters: dose 40 mg/kg, route subcutaneous; outline: as §1
Mus musculus [4] = test: Tmax in Pseudomonas aeruginosa infected neutropenic Swiss mouse at 10 mg/kg, sc; parameters: dose 10 mg/kg, route subcutaneous; outline: as §1
Mus musculus [5] = test: Half life in Pseudomonas aeruginosa infected neutropenic Swiss mouse at 20 mg/kg, sc; parameters: dose 20 mg/kg, route subcutaneous; outline: as §1
Mus musculus [6] = test: Apparent volume of distribution to bioavailability in Pseudomonas aeruginosa infected neutropenic Swiss mouse at 10 mg/kg, sc; outline: as §1
Mus musculus [7] = test: Apparent volume of distribution to bioavailability in Pseudomonas aeruginosa infected neutropenic Swiss mouse at 40 mg/kg, sc; outline: as §1
Mus musculus [8] = test: Apparent volume of distribution to bioavailability in Pseudomonas aeruginosa infected neutropenic Swiss mouse at 20 mg/kg, sc; outline: as §1
Mus musculus [9] = test: Half life in Pseudomonas aeruginosa infected neutropenic Swiss mouse at 10 mg/kg, sc; parameters: dose 10 mg/kg, route subcutaneous; outline: as §1
Mus musculus [10] = test: Half life in Pseudomonas aeruginosa infected neutropenic Swiss mouse at 40 mg/kg, sc; parameters: dose 40 mg/kg, route subcutaneous; outline: as §1
Mus musculus [11] = test: Cmax in Pseudomonas aeruginosa infected neutropenic Swiss mouse at 5 mg/kg, sc; parameters: dose 5 mg/kg, route subcutaneous; outline: as §1
Mus musculus [12] = test: Half life in Pseudomonas aeruginosa infected neutropenic Swiss mouse at 5 mg/kg, sc; parameters: dose 5 mg/kg, route subcutaneous; outline: as §1
Mus musculus [13] = test: Cmax in Pseudomonas aeruginosa infected neutropenic Swiss mouse at 10 mg/kg, sc; parameters: dose 10 mg/kg, route subcutaneous; outline: as §1
Mus musculus [14] = test: Cmax in Pseudomonas aeruginosa infected neutropenic Swiss mouse at 20 mg/kg, sc; parameters: dose 20 mg/kg, route subcutaneous; outline: as §1
Mus musculus [15] = test: Tmax in Pseudomonas aeruginosa infected neutropenic Swiss mouse at 20 mg/kg, sc; parameters: dose 20 mg/kg, route subcutaneous; outline: as §1
Mus musculus [16] = test: Tmax in Pseudomonas aeruginosa infected neutropenic Swiss mouse at 5 mg/kg, sc; parameters: dose 5 mg/kg, route subcutaneous; outline: as §1

Vc/F (Mus musculus [1]): 10.1 L/kg
Cmax (Mus musculus [2]): 8890 ng/mL
Tmax (Mus musculus [3]): 2 h
Tmax (Mus musculus [4]): 0.5 h
t1/2 (Mus musculus [5]): 1.34 h
Vc/F (Mus musculus [6]): 4.63 L/kg
Vc/F (Mus musculus [7]): 3.27 L/kg
Vc/F (Mus musculus [8]): 4.88 L/kg
t1/2 (Mus musculus [9]): 1.14 h
t1/2 (Mus musculus [10]): 1.39 h
Cmax (Mus musculus [11]): 310 ng/mL
t1/2 (Mus musculus [12]): 0.298 h
Cmax (Mus musculus [13]): 1440 ng/mL
Cmax (Mus musculus [14]): 3290 ng/mL
Tmax (Mus musculus [15]): 2 h
Tmax (Mus musculus [16]): 1 h
Sequence: COLISTIMETHATE SODIUM
